# From PubChem BioAssay
# Calls of active or inactive are those of the source.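 The calls were made as follows, unless noted: active = viability at or under a set limit in both replicates, limit being median viability minus 3 SD (cut at about 48% in these data, passing the limit was not always enough); inconclusive = at or under the limit in just one replicate; inactive = at or above the limit in both replicates.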
# Tests used:
# [1] = SK-BR-3 cell growth inhibitors, pilot screen, 24 h, human (AID 572;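 active = viability at or below 10% of carrier control in both of two separate runs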;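 also: compound exposure lasted between 18 and 24 h rather than exactly 24 h; 100% = carrier-treated control wells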); details: SK-BR-3 viability, CellTiter-Glo luminescence, at 10 µM, stronger effect = lower value
# [2] = HUVEC growth inhibition – cell-based, human, primary screen (AID 575;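 active = viability at or below 30% in both replicate assays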;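 also: 100% = median of untreated cell wells with 0.1% DMSO on each plate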); details: HUVEC proliferation, CellTiter-Glo luminescence, 72 h; at 10 µM; stronger effect = lower value
# Method in brief: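 Test system: primary human umbilical vein endothelial cells; medium: endothelial basal medium with 2% FBS plus growth supplements; dosing: 10 µM compound only; times: 72 h treatment at 37 °C; signal: CTG luminescence; read-out: % viability relative to median vehicle-well signal on each plate; control set: vehicle and MePR control wells; plate: 384-well, collagen-coated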
# [3] = growth inhibitors of H69AR lung tumor, primary screen, human, duplicate replicates (AID 580); details: H69AR lung tumor cells viability, ATP luminescence, 72 h; at 10 µM; stronger effect = lower value;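 also: 100% = mean luminescence of untreated wells and 0% = no signal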
# [4] = reversal of MRP1-mediated doxorubicin resistance, pilot screen, H69AR cells, doxorubicin co-treatment (AID 601;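 active = viability loss from added drug above about 55%, and viability with drug at most 40%, in both replicates, limit read from the data, passing the limit was not always enough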); details: CellTiter-Glo, 72 h, at 10 µM; for differential viability (reversal): stronger effect = higher value
# [5] = 384-well plate pilot, post-Golgi transport modulator project, inhibition of yeast transport mutant growth (AID 636; in the data active = inhibition above about 31%); details: absorbance 615 nm, about 18 h, stronger effect = higher value
# [6] = growth suppression of yeast trafficking mutant, preliminary HTS, modulators of trafficking downstream of Golgi apparatus project, 1536-format plate, OD 615 nm (AID 637; in the data active = inhibition above about 30%); details: yeast transport mutant growth, absorbance 615 nm, 18 h; stronger effect = higher value
# [7] = H69AR cells + 2 uM doxorubicin, measured here: viability with 2 uM doxorubicin, stronger effect = lower value
# [8] = H69AR cells, compound alone cytotoxicity
Compound,viability [1],viability [2],viability [3],differential viability (reversal) ([4]; H69AR cells + 2 uM doxorubicin),"viability [4, 7] [%]","viability [4, 8] [%]",inhibition [5],inhibition [6]
COc1ccc(OC)c(NC(=O)C23CCC(C)(C(=O)C2)C3(C)C)c1 (stereo unspecified),72% (inactive),101% (inactive),102% (inactive),-0.69% (inactive),103,102,-6.3% (inactive),-2.73% (inactive)
COc1cc(NC(=O)c2cccs2)cc(OC)c1,72% (inactive),95.4% (inactive),97.7% (inactive),13.6% (inactive),84,97.7,-2.97% (inactive),-8.18% (inactive)
O=c1[nH]c(NCc2ccccc2)nc2c1CCCC2,87% (inactive),115% (inactive),104% (inactive),7.85% (inactive),96.5,104,-4.19% (inactive),-10% (inactive)
COc1ccc(NC(=O)CSc2ccccn2)cc1OC,87% (inactive),97.3% (inactive),95.1% (inactive),20.2% (inactive),74.9,95.1,2% (inactive),1.82% (inactive)
CC(C)NCC(O)COc1ccc(CC(N)=O)cc1 (stereo unspecified),88% (inactive),87.5% (inactive),88.1% (inactive),-0.64% (inactive),88.7,88.1,1.95% (inactive),-2.67% (inactive)
O=C(NCCN1CCOCC1)c1ccc(CS(=O)(=O)Cc2ccccc2F)o1,59% (inactive),102% (inactive),108% (inactive),0.59% (inactive),107,108,-3.84% (inactive),1.64% (inactive)
C=CCN1C(=O)CS/C1=C(\C#N)S(=O)(=O)c1ccc(C)cc1,114% (inactive),96.2% (inactive),85.5% (inactive),-2.67% (inactive),88.2,85.5,-5.62% (inactive),-1.45% (inactive)
Cc1c(CNCc2cccs2)c(C(=O)O)c(C)n1Cc1ccccc1,91% (inactive),109% (inactive),99.8% (inactive),5.63% (inactive),94.2,99.8,-3.97% (inactive),0.18% (inactive)
Cc1csc(NC(=O)C2CCCO2)n1 (stereo unspecified),87% (inactive),86.9% (inactive),91.4% (inactive),9.97% (inactive),81.4,91.4,-4.16% (inactive),10.3% (inactive)
Cc1nc2c(-c3ccccc3)c(C)[nH]n2c(=O)c1Cl,93% (inactive),72.7% (inactive),77.5% (inactive),-19.2% (inactive),96.8,77.5,-0.55% (inactive),11.8% (inactive)
O=C(O)c1ccc(CSc2ncn[nH]2)cc1,107% (inactive),105% (inactive),94.4% (inactive),-6.27% (inactive),101,94.4,-6.16% (inactive),0.55% (inactive)
COc1ccc(CN(Cc2cc3cc4c(cc3[nH]c2=O)OCO4)C(=O)NC2CCCCC2)cc1,85% (inactive),63.9% (inactive),96.9% (inactive),0.835% (inactive),96,96.9,1.22% (inactive),-1.27% (inactive)
CN(Cc1ccccc1)C(=O)c1ccccc1NC(=O)c1ccco1,94% (inactive),104% (inactive),101% (inactive),13.5% (inactive),87.1,101,-1.76% (inactive),-2.55% (inactive)
CCN(CCO)C(=O)CC(c1ccccc1)c1cc(Br)ccc1O (stereo unspecified),101% (inactive),101% (inactive),93.8% (inactive),-3.22% (inactive),97,93.8,-2.3% (inactive),-3.09% (inactive)
CCc1nn(CC(=O)N2CCN(Cc3ccc4c(c3)OCO4)CC2)c(=O)c2cc3occc3n12,87% (inactive),100% (inactive),91.8% (inactive),-2.36% (inactive),94.2,91.8,0.14% (inactive),-4.55% (inactive)
CC(=O)Nc1nnc(S(N)(=O)=O)s1,95% (inactive),88.7% (inactive),109% (inactive),24.6% (inactive),84.6,109,-1.82% (inactive),3.33% (inactive)
COc1cc(C(=O)NCC(=O)OCC(=O)c2ccc[nH]2)cc(OC)c1OC,76% (inactive),101% (inactive),91.5% (inactive),-3.86% (inactive),95.3,91.5,-4.38% (inactive),-0.55% (inactive)
Cc1c(C(=O)NCc2ccccn2)sc2nc(-c3ccc(F)cc3)cn12,119% (inactive),89.4% (inactive),95.4% (inactive),13.1% (inactive),82.3,95.4,-3.12% (inactive),3.77% (inactive)
Cc1ccc(S(=O)(=O)NC(C)C(=O)Nc2ccc(C(N)=O)cc2)cc1 (stereo unspecified),81% (inactive),88.4% (inactive),100% (inactive),4.08% (inactive),96,100,-0.27% (inactive),-5.81% (inactive)
CCOC(=O)Nc1cc(OC)c(OC)cc1Cc1nccc2cc(OC)c(OC)cc12,113% (inactive),95.7% (inactive),87.1% (inactive),5.61% (inactive),81.5,87.1,-2.05% (inactive),28.7% (inactive)
Nc1nc(-c2ccc(Br)s2)c(Br)s1,100% (inactive),61.3% (inactive),94.3% (inactive),9.83% (inactive),84.5,94.3,2.6% (inactive),-0.16% (inactive)
COCCCN1C(=O)C(O)=C(C(C)=O)C1c1ccccn1 (stereo unspecified),106% (inactive),102% (inactive),86.6% (inactive),0.675% (inactive),85.9,86.6,-3.73% (inactive),-1.45% (inactive)
CCOc1cc(C(=O)Nc2ncccn2)cc(OCC)c1OCC,117% (inactive),105% (inactive),87.5% (inactive),4.8% (inactive),82.7,87.5,-2.86% (inactive),5.08% (inactive)
Cc1cnc(NC(=O)C2=C(O)c3ccccc3S(=O)(=O)N2C)s1,102% (inactive),84% (inactive),89.9% (inactive),0.62% (inactive),89.3,89.9,3.51% (inactive),-2.83% (inactive)

Compound,viability [1],viability [2],viability [3],differential viability (reversal) ([4]; H69AR cells + 2 uM doxorubicin),"viability [4, 7] [%]","viability [4, 8] [%]",inhibition [5],inhibition [6]
CCOC(=O)C1=C(N)OC2=C(C(=O)CC(C)(C)C2)C1c1ccco1 (stereo unspecified),90% (inactive),97.3% (inactive),87.8% (inactive),3.79% (inactive),84,87.8,1.04% (inactive),3.28% (inactive)
Clc1ccc(-n2nnnc2Sc2ncnc3sccc23)cc1,123% (inactive),5.51% (active),1.29% (active),-0.27% (inactive),1.56,1.29,20.6% (inactive),65.5% (active)
NNC(=O)c1ccncc1,108% (inactive),101% (inactive),104% (inactive),10.2% (inactive),93.7,104,1.04% (inactive),17.5% (inactive)
CN1C(=O)c2oc3ccccc3c(=O)c2C1c1ccccn1 (stereo unspecified),105% (inactive),87% (inactive),106% (inactive),11% (inactive),94.8,106,-6.58% (inactive),-1.09% (inactive)
COc1ccc(S(=O)(=O)Nc2cc(C)on2)cc1OC,80% (inactive),97.1% (inactive),105% (inactive),1.57% (inactive),104,105,-1.1% (inactive),-5.81% (inactive)
CCCCC[C@H](O)/C=C/[C@@H]1[C@@H](CCCCCCC(=O)O)[C@@H](O)C[C@H]1O,113% (inactive),89.6% (inactive),103% (inactive),9.71% (inactive),93.6,103,0.26% (inactive),2.33% (inactive)
O=C(O)C1CCCCC1C(=O)Nc1ccccn1 (stereo unspecified),115% (inactive),93.9% (inactive),108% (inactive),8.84% (inactive),99.4,108,-4.52% (inactive),-4.73% (inactive)
O=C(CCn1c(=O)c2ccccc2n(CC(=O)NCCC2=CCCCC2)c1=O)NCc1ccco1,99% (inactive),90.9% (inactive),92.2% (inactive),5.12% (inactive),87,92.2,-5.06% (inactive),-2.79% (inactive)
COc1ccccc1-c1nnc(NC(=O)c2ccc(S(=O)(=O)N(C)Cc3ccccc3)cc2)o1,85% (inactive),23.9% (active),19.2% (active),-25.1% (inactive),44.3,19.2,1.3% (inactive),6.56% (inactive)
CCCN1Cc2cccc(C(=O)NC3CCCC3)c2C1=O,111% (inactive),91.5% (inactive),87.9% (inactive),5.09% (inactive),82.8,87.9,-7.47% (inactive),6.36% (inactive)
CCOC(=O)C1=C(C)NC(C)=C(C(=O)OC)C1c1cccc([N+](=O)[O-])c1 (stereo unspecified),68% (inactive),58% (inactive),83% (inactive),-14.7% (inactive),97.7,83,5.58% (inactive),-1.17% (inactive)
CCOC(=O)CSc1nc2sc(C)c(C)c2c(=O)[nH]1,98% (inactive),101% (inactive),92.2% (inactive),-15.3% (inactive),108,92.2,-4.79% (inactive),13.3% (inactive)
Cc1ccc(C2=N/C(=C/N3CCOCC3)C(=O)O2)cc1,84% (inactive),82.5% (inactive),90.6% (inactive),13.1% (inactive),77.5,90.6,-2.08% (inactive),-7.21% (inactive)
Cc1ccc(S(=O)(=O)N2CCN(C(=O)CSC3CCCC3)CC2)c(C)c1,74% (inactive),87.4% (inactive),81.6% (inactive),-7.29% (inactive),88.8,81.6,-9.59% (inactive),-5.32% (inactive)
COc1ccc(S(=O)(=O)Nc2ccc(Cl)cn2)c(C)c1C,100% (inactive),107% (inactive),88.5% (inactive),0.69% (inactive),87.8,88.5,-0.93% (inactive),0% (inactive)
COc1cccc(-c2nnn(CC(=O)O)n2)c1,149% (inactive),100% (inactive),91% (inactive),1.7% (inactive),89.3,91,-1.43% (inactive),1.97% (inactive)
COc1ccc(OC)c(-c2cc(C(=O)NCc3cccs3)no2)c1,101% (inactive),76.2% (inactive),94.4% (inactive),7.29% (inactive),87.1,94.4,-2.6% (inactive),-5.74% (inactive)
Cn1c(=O)n(CCC(=O)O)c2ccccc21,93% (inactive),111% (inactive),97.2% (inactive),13.1% (inactive),84.1,97.2,-7.67% (inactive),5% (inactive)
COc1ccccc1CNC(=O)Nc1cccs1,126% (inactive),63.8% (inactive),72.1% (inactive),5.65% (inactive),66.5,72.1,-0.78% (inactive),4.1% (inactive)
CC(C)[N+]1(C)[C@@H]2CC[C@H]1CC(OC(=O)C(CO)c1ccccc1)C2 (stereo partly specified),113% (inactive),96% (inactive),100% (inactive),9.31% (inactive),90.9,100,-6.36% (inactive),-2.83% (inactive)
Cc1cc(C)c(NC(=O)CSc2nnc(-c3ccncc3)n2Cc2ccco2)c(C)c1,91% (inactive),109% (inactive),97.4% (inactive),3.25% (inactive),94.2,97.4,-2.7% (inactive),-4.73% (inactive)
CC(=O)c1ccccc1NS(=O)(=O)c1c(C)nn(-c2ccccc2)c1C,99% (inactive),77.6% (inactive),88.3% (inactive),-5% (inactive),93.3,88.3,-3.11% (inactive),-4.55% (inactive)
COc1ccc(CCN2C(=O)CC(N3CCN(S(=O)(=O)c4ccccc4)CC3)C2=O)cc1 (stereo unspecified),103% (inactive),107% (inactive),96.7% (inactive),-9.06% (inactive),106,96.7,2.05% (inactive),-0.36% (inactive)
